Source: PubChem
RGS4 pot: potentiators or activators of RGS4; HEK293 M3R/inducible RGS4, carbachol calcium flux Fluo4; stronger effect = lower value; B-score at 10 µM; 0.92% of 310,000 active; AID 463111;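 active = B-score of the integrated calcium signal more than 4 SD below the library mean, with starting fluorescence not abnormally high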;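 note: negative B-score means reduced calcium response which marks RGS4 activation or potentiation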
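Also added: carbachol at ECmax as muscarinic agonist stimulus; Assay system: HEK293 cells with stable M3R and inducible RGS4; Timing: overnight RGS4 induction, 30 min dye load 37 °C, 20 min compound RT; Measured by: Fluo4-AM (2 µM) calcium-flux fluorescence, kinetic read.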
MrgX1 agonist: activates human MrgX1 receptor signaling | MrgX1-HEK293 cells, Fluo-4 calcium fluorescence, agonist mode; stronger effect = higher value | B-score at 10 µM | 0.44% of 310,000 active | AID 588627;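 active = calcium response B-score plate-corrected fluorescence ratio at least 3 library SD, with starting fluorescence B-score inside 5 SD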
Target sequence (Q96LB2 whole entry, looked up): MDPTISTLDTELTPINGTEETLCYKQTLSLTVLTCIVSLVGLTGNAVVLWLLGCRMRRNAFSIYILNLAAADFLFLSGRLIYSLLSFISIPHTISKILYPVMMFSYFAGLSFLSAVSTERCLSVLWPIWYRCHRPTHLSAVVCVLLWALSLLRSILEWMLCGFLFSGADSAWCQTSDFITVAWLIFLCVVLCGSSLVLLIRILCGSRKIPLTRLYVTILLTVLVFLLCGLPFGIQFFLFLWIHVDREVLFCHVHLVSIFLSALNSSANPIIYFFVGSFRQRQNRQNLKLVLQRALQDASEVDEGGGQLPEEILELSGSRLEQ
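times = overnight plating, then 30 min 37 °C plus 30 min room-temperature dye loading | assay system = stable human MrgX1 HEK293 cell line | input = fifteen thousand cells per well | signal = kinetic calcium dye fluorescence, Fluo-4 NW | dosing = compound delivered in addition one of three | read-out = B-scored fluorescence response ratio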
MrgX1 PAM: allosterically activates human MrgX1 receptor signaling; MrgX1-HEK293, Fluo-4 calcium flux, FDSS; stronger effect = higher value; B-score at 10 µM; 0.63% of 310,000 active;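 active = plate-corrected calcium response at least 3 library SD above typical, normal starting fluorescence, not activating the receptor alone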;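 note: compound read alongside a low EC10 to EC30 dose of BAM8-22 agonist; peak minus trough fluorescence over baseline measured at the second addition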
MrgX1 antag: human MrgX1 receptor antagonism, primary screen; B-score at 10 µM; 1.3% of 310,000 active; MRGX1-HEK293 calcium flux, Fluo-4, BAM8-22 antagonism; stronger effect = lower value;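 active = calcium-response B-score plate-corrected more than 3 library SD below zero, starting fluorescence within 5 deviations, no agonist response on first addition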;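 note: peak minus trough fluorescence over baseline after final BAM8-22 challenge near maximal dose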
RGS4 inh: human RGS4 inhibition; P49798; HEK293 M3R/RGS4 inducible, Fluo-4 calcium flux; stronger effect = higher value; triggered by carbachol at its EC20; B-score at 10 µM; 0.45% of 310,000 active; AID 463165;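 active = B-score, a plate-corrected calcium signal, over three deviations above library mean, with baseline fluorescence within five deviations of library mean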;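 note: RGS4 expression induced by doxycycline in cells with stable M3 receptor; B-score is computed from the integrated fluorescence ratio over baseline after carbachol; higher B-score means a larger calcium signal and so more RGS4 inhibition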
RGS4 activ val: confirmation of RGS4 activators; HEK293 M3R/RGS4 inducible, carbachol calcium flux Fluo4; shares compounds with RGS4 pot; inhibition, % at 10 µM; 89% of 1,100 active;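 active = inhibition above 3 SD of the buffer control wells, cut at about 41% in these data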;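 note: signal is the integrated peak-minus-minimum Fluo4 fluorescence over baseline ratio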
M3R Ca counter: activity in cells without induced RGS4 expression. AID 602283. inhibition, % at 10 µM. shares compounds with RGS4 pot. HEK293 M3R non-induced RGS4, Fluo4 calcium flux; after carbachol challenge at its EC90. 82% of 1,100 active;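 active = inhibition exceeding 3 SD of buffer-only control wells, cut at about 26% in these data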;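 note: percent drop in integrated peak-minus-baseline over baseline Fluo4 ratio after carbachol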
Large screens that a line does not name were inactive (follow-up assays come after a bar, where shown). In the library only some 3.5% were active in any assay of this set; here they are far more common.

C/C(=N\O)C(C)(C)Nc1ccc(F)cc1	none
CCOc1ccc2oc(C(=O)N3CCN(c4ccccc4OCC)CC3)c(C)c2c1	RGS4 pot -10.3 | RGS4 activ val 91.5 | M3R Ca counter 78.8
O=c1[nH]c2ccccc2cc1CN(Cc1cccnc1)S(=O)(=O)c1ccc(Cl)cc1	RGS4 pot -7.8, MrgX1 PAM 7.3 | RGS4 activ val 73 | M3R Ca counter 30
CCOC(=O)[C@@H]1[C@H]2COc3ccc(Br)cc3[C@@H]2N2C(=O)N(c3ccccc3)C(=O)[C@@]12C	none
CC1CCCCN1CC(=O)Nc1ccc(Oc2ccccc2)cc1 (stereo not given)	RGS4 pot -9.1 | RGS4 activ val 93 | M3R Ca counter 87
CC(=O)CSc1nnc(C(F)(F)F)n1C	none
C=CCOc1ccc(Br)cc1/C=N/O	none
Cn1ccnc1C1CCCCN1Cc1nc(Cc2cccc(C(F)(F)F)c2)no1 (stereo not given)	RGS4 pot -10 | RGS4 activ val 78 | M3R Ca counter 40
COc1ccc(NC(=O)CN2CCC(NC(=O)c3ccco3)CC2)c([N+](=O)[O-])c1	none
CCCCOc1ccc(CC2CCC(=O)NC2=O)cc1 (stereo not given)	none
CCCCOc1ccc(S(=O)(=O)n2c(C)nc3ccccc32)cc1	RGS4 pot -8.3 | RGS4 activ val 93 | M3R Ca counter 96
CC1CCC(C(C)C)C(OC(=O)CSc2nc(N)cc(=O)[nH]2)C1 (stereo not given)	none
O=C(NCCCN1CCCC1=O)c1c(O)nc2sccn2c1=O	none
CCCCn1c(/N=C/c2ccc(N(C)C)cc2)nc2ccccc21	none
O=C(Cc1ccsc1)NNC(=O)c1ccccc1Cl	none
CCCC(O)(CCN1CCOCC1)c1ccc(Br)cc1 (stereo not given)	RGS4 pot -9.04 | RGS4 activ val 91.0 | M3R Ca counter 78.3
CCOC(=O)c1cnc2ccc(C(=O)OC)cc2c1Nc1ccc(C(=O)O)cc1	none
CCC(C)Nc1nc(OC(C(F)(F)F)C(F)(F)F)nc(OC(C(F)(F)F)C(F)(F)F)n1 (stereo not given)	RGS4 pot -7.88 | RGS4 activ val 90.0 | M3R Ca counter 52.8
Cc1ccc(Cl)cc1NC1=NC(=S)N(C(C)C)C12CCCCC2	RGS4 pot -8.3 | RGS4 activ val 80.0 | M3R Ca counter 41.3
CC(C)(O)C#Cc1ccc(CN2CCCC(CO)(Cc3cccc(Cl)c3)C2)cc1 (stereo not given)	RGS4 pot -9 | RGS4 activ val 76 | M3R Ca counter 31
COc1ccc(S(=O)(=O)n2cnc3cc(C)c(C)cc32)cc1C	RGS4 pot -10 | RGS4 activ val 88 | M3R Ca counter 46
O=S(=O)(c1ccc(N2CC=C(c3ccccc3)CC2)nc1)N1CCCC1	RGS4 pot -9.3 | RGS4 activ val 54 | M3R Ca counter inactive
O=C(NC1CCCCC1)N1CCSC1=Nc1ccccc1	RGS4 pot -8.17 | RGS4 activ val 79.5 | M3R Ca counter 42.8
CSCC[C@H](NC(=O)OC(C)(C)C)C(=O)N/N=C/c1ccc2nccnc2c1	RGS4 pot -12 | RGS4 activ val inactive | M3R Ca counter inactive
CCCCCn1nc(C(=O)OCC(=O)c2c(N)n(C)c(=O)n(C)c2=O)c2ccccc2c1=O	none
CCN(CC)CC#CCC(O)(c1ccccc1)C1CCCCC1 (stereo not given)	RGS4 pot -10.5 | RGS4 activ val 91.0 | M3R Ca counter 90.3
O=C(CCC1CCCN(C2C3CC4CC(C3)CC2C4)C1)NCc1ccc(F)c(F)c1 (stereo not given)	RGS4 pot -7.7 | RGS4 activ val 81 | M3R Ca counter 45
O=C(c1ccc(Cl)cc1[N+](=O)[O-])N(Cc1ccccc1)Cc1ccccc1	none
CCOC(=O)c1cc2c(=O)n3ccccc3nc2n(Cc2ccco2)c1=NC(=O)c1ccccc1OCC	none
